Experimental data from different studies.
Lines come from different studies, so protocols differ.
Oprd1: Delta-type opioid receptor (Oprd1, Rattus norvegicus, UniProt P33533)
CDK2 with cyclin A2: Cyclin-dependent kinase 2, with cyclin A2 (CDK2, Homo sapiens, UniProt P24941)
ST14: Suppressor of tumorigenicity 14 protein (ST14, Homo sapiens, UniProt Q9Y5Y6)

C[C@H]1C(=O)/C(=C/c2ccccc2)[C@H]2C[C@@H]1N(Cc1ccccc1)C[C@@]2(C)O  inhibition (Oprd1; ligand displacement, radioligand; 1 µM): 16%
CC(=O)Nc1c(N)nc(SCC(=O)N/N=C/c2ccc([N+](=O)[O-])cc2)[nH]c1=O  inhibition (CDK2 with cyclin A2; enzyme activity, inhibitor; 20 nM): 21.3%
N=C(N)NCCC[C@H](NC(=O)[C@@H](NC(=O)[C@H](Cc1cscn1)NC(=O)CCc1ccccc1)c1ccccc1)C(=O)c1nc2ccccc2s1  remaining activity (ST14; enzyme activity, inhibitor; 0.1 µM): 33%
COc1cc(-c2cncc3c2CN(C)Cc2cc(N4CCNCC4)ccc2-3)cc(OC)c1OC  remaining activity (Cyclin-dependent kinase 2, with cyclin E (CDK2, Homo sapiens, UniProt P24941); enzyme activity, inhibitor; 1 µM): 107%
C=CCCCCCC(C)(NC(=O)[C@H](Cc1cscn1)NC(=O)CCc1ccccc1)C(=O)N[C@@H](CCCNC(=N)N)C(=O)c1nc2ccccc2s1 (stereo partly drawn)  remaining activity (ST14; enzyme activity, inhibitor; 0.1 µM): 89%
CC(=O)Nc1c(N)nc(SCC(=O)NN)[nH]c1=O  inhibition (CDK2 with cyclin A2; enzyme activity, inhibitor; 20 nM): 30.9%
C=CC(=O)N1CCC(COCC(=O)N2CCN(c3nc(-c4cnc(N)nc4C(F)F)nc(N4CCOC[C@@H]4C)n3)CC2)CC1  remaining binding (ALK tyrosine kinase receptor (ALK, Homo sapiens, UniProt Q9UM73); binding, competition with immobilised ligand; 1 µM): 72%
Cc1cc([C@@H](C)Nc2ccccc2C(=O)O)c2nc(N3CCC(F)(F)CC3)c(C#N)c(=O)n2c1  remaining binding (Serine/threonine-protein kinase pim-1 (PIM1, Homo sapiens, UniProt P11309); binding, competition with immobilised ligand; 1 µM): 100%
COc1ccc2[nH]c3c(c2c1)[C@H]1C[C@@H]([C@H]3C)N(Cc2ccccc2)C[C@]1(C)O  inhibition (Oprd1; ligand displacement, radioligand; 1 µM): 13%
N=C(N)NCCC[C@H](NC(=O)[C@@H](CC1CCCCC1)NC(=O)[C@H](Cc1cscn1)NC(=O)CCc1ccccc1)C(=O)c1nc2ccccc2s1  remaining activity (ST14; enzyme activity, inhibitor; 0.1 µM): 95%
CNc1ncc2c(/C=C/C(=O)N3CCC(OC)CC3)nn(Cc3cccc(C(F)(F)F)c3)c2n1  remaining activity (Mitogen-activated protein kinase kinase kinase 14 (MAP3K14, Homo sapiens, UniProt Q99558); enzyme activity, inhibitor, radiometric; 1 µM): 105%
N=C(N)NCCC[C@H](NC(=O)[C@H](Cc1cccc(I)c1)NC(=O)[C@H](Cc1cscn1)NC(=O)CCc1ccccc1)C(=O)c1nc2ccccc2s1  remaining activity (ST14; enzyme activity, inhibitor; 0.1 µM): 79%
CNC(=O)c1cc(Oc2ccc(NC(=O)Nc3ccc(Cl)c(C(F)(F)F)c3)cc2)ccn1  inhibition (CDK2 with cyclin A2; enzyme activity, inhibitor; 1 nM): 19.6%
CC(C)C(C)(NC(=O)[C@H](Cc1cscn1)NC(=O)CCc1ccccc1)C(=O)N[C@@H](CCCNC(=N)N)C(=O)c1nc2ccccc2s1 (stereo partly drawn)  remaining activity (ST14; enzyme activity, inhibitor; 0.1 µM): 83%
O=C(COP(=O)(O)O)[C@@H](O)[C@H](O)[C@H](O)COP(=O)(O)O  ΔTm (Glyceraldehyde-3-phosphate dehydrogenase (GAPDH, Homo sapiens, UniProt P04406); thermal stability; 5 mM, lysate): 5.9 °C
